Measured values as given in ChEMBL document CHEMBL1122113, “Synthesis and antitumor activity of new platinum complexes” (J Med Chem, 1982).
“And” between values parts separate entries of the source, which are not always exact repeats. Identical values can stand only once.

What was measured:
L1210 [1] = experiment: In vitro inhibition of PDD resistant subline L1210/PDD growth.; type: functional, cell-based; settings: Mus musculus
Method in brief: (§1)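 Murine L1210 and PDD-resistant L1210/PDD cells kept in McCoy's 5A with 10% fetal calf serum. Compounds in water or Me2SO, or as suspensions, added to inoculated medium; Me2SO at most 0.2% final. Seeding about 5 × 10^4 cells/mL, then 96 h at 37 °C in 5% CO2. Density measured by electronic cell counter. ID50 (µg/mL) from growth inhibition.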

L1210 [2] = experiment: In vitro inhibition of L1210 leukemia cells growth.; type: functional, cell-based; settings: Mus musculus; method in brief: as §1
Mus musculus [3] = experiment: Activity against L1210 leukemia cells was measured as treated by control on ip administration of 1 mg/kg in mice; type: functional, organism-based; set-up: dose 1 mg/kg; settings: at 1 mg/kg
Mus musculus [4] = experiment: Activity against L1210 leukemia cells was measured as treated by control on ip administration of 10 mg/kg in mice; type: functional, organism-based; set-up: dose 10 mg/kg; settings: at 10 mg/kg
Mus musculus [5] = experiment: Activity against L1210 leukemia cells was measured as treated by control on ip administration of 50 mg/kg in mice;Toxic; type: functional, organism-based; set-up: dose 50 mg/kg; settings: at 50 mg/kg
Mus musculus [6] = experiment: Activity against L1210 leukemia cells was measured as treated by control on ip administration of 5 mg/kg in mice; type: functional, organism-based; set-up: dose 5 mg/kg; settings: at 5 mg/kg
Mus musculus [7] = experiment: Activity against L1210 leukemia cells was measured as treated by control on ip administration of 1.25 mg/kg in mice; type: functional, organism-based; set-up: dose 1.25 mg/kg; settings: at 1.25 mg/kg
Mus musculus [8] = experiment: Activity against L1210 leukemia cells was measured as treated by control on ip administration of 20 mg/kg in mice; type: functional, organism-based; set-up: dose 20 mg/kg; settings: at 20 mg/kg
Mus musculus [9] = experiment: Activity against L1210 leukemia cells was measured as treated by control on ip administration of 2.5 mg/kg in mice; type: functional, organism-based; set-up: dose 2.5 mg/kg; settings: at 2.5 mg/kg
Mus musculus [10] = experiment: Activity against L1210 leukemia cells was measured as treated by control on ip administration of 0.62 mg/kg in mice; type: functional, organism-based; set-up: dose 0.62 mg/kg; settings: at 0.62 mg/kg
Mus musculus [11] = experiment: Activity against L1210 leukemia cells was measured as treated by control on ip administration of 40 mg/kg in mice; type: functional, organism-based; set-up: dose 40 mg/kg; settings: at 40 mg/kg

## 1-(4-pyridiniumyl)-2-(1-trichloroplatinum-4-pyridiniumyl)ethane
L1210 [1]
  ID50: > 10 µg/mL
L1210 [2]
  ID50: > 10 µg/mL

## 1-(trichloro-dihydroxy)platinum-3-pyridiniumammonium
L1210 [1]
  ID50: > 10 µg/mL
L1210 [2]
  ID50: 4.5 µg/mL

## 1-chloroplatinumsulphate-3-pyridiniumammonium
L1210 [1]
  ID50: > 10 µg/mL
L1210 [2]
  ID50: 4.6 µg/mL

## 1-methyl-4-trichloroplatinumhexahydropyrazinediium
L1210 [1]
  ID50: > 10 µg/mL
L1210 [2]
  ID50: 9 µg/mL

## 1-pentachloroplatinum-3-pyridiniumammonium
L1210 [1]
  ID50: > 10 µg/mL
L1210 [2]
  ID50: 4.4 µg/mL

## 1-trichloroplatinum-1,4-diazoniabicyclo[2.2.2]octane
L1210 [1]
  ID50: > 10 µg/mL
L1210 [2]
  ID50: > 10 µg/mL

## 1-trichloroplatinum-3-pyridiniumammonium
L1210 [1]
  ID50: > 10 µg/mL
L1210 [2]
  ID50: > 10 µg/mL

## 1-trichloroplatinum-3-pyridiniumylmethanammonium
Mus musculus [3]
  T/C: 100%
L1210 [1]
  ID50: > 10 µg/mL
Mus musculus [4]
  T/C: 125%
Mus musculus [5]
  T/C: Toxic
L1210 [2]
  ID50: > 10 µg/mL
Mus musculus [6]
  T/C: 123% and 138%

## 1-trichloroplatinumhexahydro-1-pyridiniumammonium
L1210 [1]
  ID50: > 10 µg/mL
L1210 [2]
  ID50: 4.2 µg/mL

## 1-trichloroplatinumhexahydropyrazinediium
L1210 [1]
  ID50: > 10 µg/mL
L1210 [2]
  ID50: > 10 µg/mL

## 2,5-dimethyl-1-trichloroplatinumhexahydropyrazinediium
L1210 [1]
  ID50: > 10 µg/mL
L1210 [2]
  ID50: 10 µg/mL

## 2-(1-ethylhexahydro-2-pyridiniumyl)-1-trichloroplatinumpyridinium
L1210 [1]
  ID50: > 10 µg/mL
L1210 [2]
  ID50: > 10 µg/mL

## 3-(1-methyltetrahydro-1H-2-pyrroliumyl)-1-trichloroplatinumpyridinium
L1210 [1]
  ID50: > 10 µg/mL
L1210 [2]
  ID50: > 10 µg/mL

## 4-trichloroplatinum-4-azoniabicyclo[2.2.2]oct-2-ammonium
L1210 [1]
  ID50: 5 µg/mL
L1210 [2]
  ID50: 2 µg/mL

## N-methyl-1-trichloroplatinum-3-pyridiniumylmethanammonium
Mus musculus [7]
  T/C: 122%
Mus musculus [8]
  T/C: 133%
Mus musculus [9]
  T/C: 126%
L1210 [1]
  ID50: > 10 µg/mL
Mus musculus [4]
  T/C: 130%
Mus musculus [10]
  T/C: 110%
L1210 [2]
  ID50: > 10 µg/mL
Mus musculus [6]
  T/C: 120%

## ethyl(1-trichloroplatinum-2-pyridiniumyl)ammonium
L1210 [1]
  ID50: > 10 µg/mL
L1210 [2]
  ID50: > 10 µg/mL

## ethyl(1-trichloroplatinum-2-pyridiniumylmethyl)ammonium
Mus musculus [11]
  T/C: 148%
Mus musculus [8]
  T/C: 140%
Mus musculus [9]
  T/C: 119%
L1210 [1]
  ID50: > 10 µg/mL
Mus musculus [4]
  T/C: 139%
L1210 [2]
  ID50: > 10 µg/mL
Mus musculus [6]
  T/C: 122%
